The target of the assay is T1, B31 DBPA (Borreliella burgdorferi, UniProt O50917).
T1 sequence (O50917 24-191): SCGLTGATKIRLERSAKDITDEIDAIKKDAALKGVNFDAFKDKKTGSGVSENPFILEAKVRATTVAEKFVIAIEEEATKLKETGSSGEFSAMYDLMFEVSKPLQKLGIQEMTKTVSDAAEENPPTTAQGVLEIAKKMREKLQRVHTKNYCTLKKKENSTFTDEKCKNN
Kind of assay: NMR control titration for non-specific TEMPO-DBPA interactions. The class given is binding, Borrelia burgdorferi. Particulars: similar protein-to-ligand ratios as TEMPO-labeled heparin dp6. In a few lines:
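Samples of 400 μL held 150 to 200 μM ¹⁵N-labelled B31 WT DBPA in 50 mM NaH₂PO₄, pH 6.5, 150 mM NaCl. The DBPA construct was a His-tagged fusion expressed in E. coli BL21(DE3) in M9 medium, Ni-affinity purified and cleaved with USP2. Amide ¹H transverse relaxation was measured with delays of 1, 4.5, 8, 11.5, 15 and 18.5 ms.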

With `CC1(C)CC(N)CC(C)(C)N1[O]` [4-amino-TEMPO], the “changes in transverse relaxation rates of the protein” value is on record as “no significant changes”.

Source of the values: PMC3896217 (Biochemistry, 2013).
